# Results from different studies.
# Each line is one published result; the experiments were not run side by side.
# Target: Serine/threonine-protein kinase 38 (STK38, Homo sapiens, UniProt Q15208)
Compound,assay,conditions,remaining binding [%]
COc1ncc2cc3ccccc3nc2c1C#N,"cell-free assay, competition with immobilised ligand",5 µM,94
O=C(Nc1c[nH]nc1C(=O)NC1CCNCC1)c1cc(F)cc(F)c1,"binding, competition with immobilised ligand",1 µM,97
c1cnn2ncc(-c3ccnc(N4CCC45COC5)n3)c2c1,binding,1 µM,87
c1cncc(-c2cccc(Nc3nccc(NC4CCCCC4)n3)c2)c1,"binding, competition with immobilised ligand",10 µM,89
CN(c1nccc(-c2cnn3ncccc23)n1)C1CC1,binding,1 µM,100
Cc1cc(-n2nc(Cc3cc(F)cc(C(F)(F)F)c3)nc2C)ccc1C(N)=O,"cell-free assay, competition with immobilised ligand",1 µM,83
O=C(c1ccc(Nc2ncc(Cl)c(-c3ccc(Cl)s3)n2)cc1)N1CCC(N2CCCC2)CC1,"binding, competition with immobilised ligand",1 µM,67
CN(C)c1ncc(F)c(-c2cnn3ncccc23)n1,binding,1 µM,90
CCS(=O)(=O)c1cc2cc(C[C@@](O)(CC(C)(C)c3ccc(F)cc3C(N)=O)C(F)(F)F)[nH]c2cn1,"cell-free assay, competition with immobilised ligand",1 µM,76
CNC(=O)[C@@H]1CC[C@@H](n2c(-c3ccc4cnccc4c3)nc3ccc(C(=O)NCc4cccc(C(N)=O)c4)cc32)C1,"binding, competition with immobilised ligand",1 µM,62
C=CC(=O)N1CCC(C(=O)NCC(=O)N2CCN(c3nc(-c4cnc(N)nc4C(F)F)nc(N4CCOCC4)n3)CC2)CC1,"binding, competition with immobilised ligand",1 µM,88
C[C@H]1CCN(c2nccc(-c3cnn4ncccc34)n2)C1,binding,1 µM,93
O=C(NCCCN1CCOCC1)c1ccc(Nc2nccc(-c3cc4ccccc4s3)n2)cc1,"binding, competition with immobilised ligand",1 µM,66
CCOCCn1cc(C(=O)Nc2ccc(-n3nc(-c4cccnc4)cc3C(F)(F)F)cn2)ccc1=O,"cell-free assay, competition with immobilised ligand",1 µM,91
COc1ccnn2ncc(-c3ccnc(N(C)C)n3)c12,binding,1 µM,100
Cc1nc(N2CC[C@@H](O)C2)ncc1-c1cc(C(F)(F)F)cc2[nH]ncc12,"binding, competition with immobilised ligand",1 µM,95
O=C(c1ccc(Nc2ncc(Cl)c(-c3cc4ccccc4s3)n2)cc1)N1CCC(N2CCCC2)CC1,"binding, competition with immobilised ligand",1 µM,78
COc1ccc2c(O[C@@H]3C[C@H]4C(=O)N[C@]5(C(=O)O)CC5/C=C\CCCCC[C@H](NC(=O)OC5CCCC5)C(=O)N4C3)cc(-c3csc(NC(=O)C(C)C)n3)nc2c1C (stereo partly drawn),"cell-free assay, competition with immobilised ligand",1 µM,50
C[C@@H](c1ccc(-n2cnc3c(N)ncnc32)cc1)N1CCc2nn(C)c(Cc3ccccc3)c2C1=O,"binding, competition with immobilised ligand",0.1 µM,71
Cc1c(NC(=O)c2cc(C(N)=O)nc3cc(F)ccc23)c(C(F)(F)F)nn1Cc1ccc(C(C)(C)C)cc1,"cell-free assay, competition with immobilised ligand",1 µM,93
N[C@H]1CCN(c2nccc(-c3cnn4ncccc34)n2)C1,binding,1 µM,100
